{"source": "ChEMBL document CHEMBL3352262", "about": "“Synthesis and structure-activity relationships of pteridine dione and trione monocarboxylate transporter 1 inhibitors” (J Med Chem, 2014)", "key": {"[1]": {"target": "T1, Monocarboxylate transporter 4 (Homo sapiens) (UniProt O15427)", "T1 sequence (whole entry)": "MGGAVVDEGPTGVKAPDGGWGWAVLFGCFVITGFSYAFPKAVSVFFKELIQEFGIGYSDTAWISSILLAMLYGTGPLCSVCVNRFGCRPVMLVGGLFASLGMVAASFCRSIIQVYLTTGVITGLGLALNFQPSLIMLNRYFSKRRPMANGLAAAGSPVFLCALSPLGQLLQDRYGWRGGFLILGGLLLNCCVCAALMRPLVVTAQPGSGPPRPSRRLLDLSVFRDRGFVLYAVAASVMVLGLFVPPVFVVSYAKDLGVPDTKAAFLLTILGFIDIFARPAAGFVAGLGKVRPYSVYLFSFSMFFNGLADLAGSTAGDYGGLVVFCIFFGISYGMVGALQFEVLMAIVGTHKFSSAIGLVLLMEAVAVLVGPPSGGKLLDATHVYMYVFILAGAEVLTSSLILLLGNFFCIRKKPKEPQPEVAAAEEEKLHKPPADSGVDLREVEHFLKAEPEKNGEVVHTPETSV", "experiment": "Inhibition of MCT4 (unknown origin) overexpressed in human MCF7 cells assessed as inhibition of transporter-mediated [14C]lactate transport after 10 mins by scintillation counting", "format": "cell-based"}, "Raji": {"tested_on": "Raji", "experiment": "Growth inhibition of human Raji cells after 96 hrs by MTT assay", "format": "functional, cell-based", "how_it_was_run": "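Human Raji Burkitt lymphoma cells were seeded at 20000/well and cultured with compound or vehicle for 4 days (96 h) in 5% CO2. MTT reagent was added for 5 h, then 2-propanol/0.04 N HCl, and absorbance was read at 570 and 630 nm. EC50 came from curve fitting.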"}, "MCF7 [2]": {"tested_on": "MCF7", "experiment": "Growth inhibition of human MCF7 cells overexpressing MCT4 after 4 days by MTT assay", "format": "cell-based", "conditions": "MCF7, 96 h", "how_it_was_run": "(§1)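 MCF7 cells engineered to overexpress mouse MCT1 or human MCT4 were seeded at 2000/well and compound was added the next day. Cells were cultured 4 days in 5% CO2, then given MTT reagent for 5 h and solubilized with 2-propanol/0.04 N HCl. Absorbance was read at 570 and 630 nm, in triplicate. The highest concentration tested on MCF7_MCT4 cells was 10 μM.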"}, "MCF7 [3]": {"tested_on": "MCF7", "experiment": "Growth inhibition of human MCF7 cells overexpressing MCT1 after 4 days by MTT assay", "format": "functional, cell-based", "conditions": "MCF7, 96 h", "how_it_was_run": "as §1"}, "MCF7 [4]": {"tested_on": "MCF7", "experiment": "Growth inhibition of human MCF7 cells overexpressing MCT4 up to 10 uM after 4 days by MTT assay", "format": "cell-based", "conditions": "mcf7, 96 h", "how_it_was_run": "as §1"}, "MCF7 [5]": {"tested_on": "MCF7", "experiment": "Growth inhibition of human MCF7 cells overexpressing MCT4 at 10 uM after 4 days by MTT assay", "format": "cell-based", "conditions": "mcf7, 96 h", "how_it_was_run": "as §1"}}, "note": "Active and inactive are the calls of the source. No cut-off for these calls is given here."}
{"smiles": "CC(C)Cc1nn(C)c(=O)c2c(SCCCO)n(Cc3cccc4ccccc34)cc12", "values": [{"measurement": "inhibition", "setting": "[1]", "result": "inactive"}, {"measurement": "EC50", "setting": "Raji", "result": 0.5, "unit": "nM"}, {"measurement": "EC50", "setting": "MCF7 [2]", "result": "> 10000", "unit": "nM"}, {"measurement": "EC50", "setting": "MCF7 [3]", "result": 21, "unit": "nM"}]}
{"smiles": "CC(C)Cn1c(=O)n(C)c(=O)c2c1nc(Cc1cccc3ccccc13)c(=O)n2CCCCO", "values": [{"measurement": "EC50", "setting": "Raji", "result": 150, "unit": "nM"}]}
{"smiles": "COCCCCCc1nc2c(=O)n(C)c(=O)n(CC(C)C)c2nc1Cc1cccc2ccccc12", "values": [{"measurement": "EC50", "setting": "Raji", "result": 5780, "unit": "nM"}]}
{"smiles": "CC(C)Cn1c(=O)n(C)c(=O)c2c1nc(Cc1cccc3ccccc13)c(=O)n2CCCCCCO", "values": [{"measurement": "EC50", "setting": "Raji", "result": "> 10000", "unit": "nM"}]}
{"smiles": "Cc1n[nH]c(C)c1Cc1sc2c(c1C(=O)N1C[C@H](O)CO1)c(=O)n(C)c(=O)n2CC(C)C", "values": [{"measurement": "EC50", "setting": "Raji", "result": 18, "unit": "nM"}]}
{"smiles": "CC(C)Cn1c(=O)n(C)c(=O)c2nc(S(=O)(=O)CCCO)c(Cc3cccc4ccccc34)nc21", "values": [{"measurement": "EC50", "setting": "Raji", "result": 3750, "unit": "nM"}]}
{"smiles": "CC(C)Cn1c(=O)n(C)c(=O)c2nc(CCCCCCO)c(Cc3cccc4ccccc34)nc21", "values": [{"measurement": "EC50", "setting": "Raji", "result": 1690, "unit": "nM"}]}
{"smiles": "Cc1n[nH]c(C)c1Cc1nc2c(nc1CCCCCO)c(=O)n(C)c(=O)n2CC(C)C", "values": [{"measurement": "EC50", "setting": "Raji", "result": "> 10000", "unit": "nM"}]}
{"smiles": "CC(C)Cn1c(=O)n(C)c(=O)c2c1nc(Cc1cccc3ccccc13)c(=O)n2CCCCCO", "values": [{"measurement": "EC50", "setting": "Raji", "result": 1420, "unit": "nM"}]}
{"smiles": "CC(C)Cn1c(=O)n(C)c(=O)c2nc(-c3nnn(C)c3CCCO)c(Cc3cccc4ccccc34)nc21", "values": [{"measurement": "EC50", "setting": "Raji", "result": "> 10000", "unit": "nM"}]}
{"smiles": "CC(C)Cn1c(=O)n(C)c(=O)c2nc(SCCCO)c(Cc3cccc4ccccc34)nc21", "values": [{"measurement": "EC50", "setting": "Raji", "result": 151, "unit": "nM"}]}
{"smiles": "CC(C)Cn1c(=O)n(C)c(=O)c2nc(SCCCCO)c(Cc3cccc4ccccc34)nc21", "values": [{"measurement": "EC50", "setting": "Raji", "result": 37, "unit": "nM"}, {"measurement": "Activity", "setting": "MCF7 [4]", "result": "Non-toxic"}]}
{"smiles": "CC(C)Cn1c(=O)n(C)c(=O)c2[nH]c(=O)c(Cc3cccc4ccccc34)nc21", "values": [{"measurement": "EC50", "setting": "Raji", "result": "> 10000", "unit": "nM"}]}
{"smiles": "CC(C)Cn1c(=O)n(C)c(=O)c2nc(CCCCO)c(Cc3cccc4ccccc34)nc21", "values": [{"measurement": "EC50", "setting": "Raji", "result": 285, "unit": "nM"}]}
{"smiles": "CC(C)Cn1c(=O)n(C)c(=O)c2nc(-c3c(CCCO)nnn3C)c(Cc3cccc4ccccc34)nc21", "values": [{"measurement": "EC50", "setting": "Raji", "result": "> 10000", "unit": "nM"}]}
{"smiles": "CC(C)Cn1c(=O)n(C)c(=O)c2nc(-c3[nH]nnc3CCCO)c(Cc3cccc4ccccc34)nc21", "values": [{"measurement": "EC50", "setting": "Raji", "result": 6020, "unit": "nM"}]}
{"smiles": "CC(C)Cn1c(=O)n(C)c(=O)c2nc(C(=O)NCCCO)c(Cc3cccc4ccccc34)nc21", "values": [{"measurement": "EC50", "setting": "Raji", "result": "> 10000", "unit": "nM"}]}
{"smiles": "CC(C)Cn1c(=O)n(C)c(=O)c2nc([S+]([O-])CCCO)c(Cc3cccc4ccccc34)nc21", "note": "(stereo not drawn)", "values": [{"measurement": "EC50", "setting": "Raji", "result": 1990, "unit": "nM"}]}
{"smiles": "CC(C)Cn1c(=O)n(C)c(=O)c2nc(SCCO)c(Cc3cccc4ccccc34)nc21", "values": [{"measurement": "EC50", "setting": "Raji", "result": 2850, "unit": "nM"}]}
{"smiles": "CC(C)Cn1c(=O)n(C)c(=O)c2nc(C(=O)N(C)CCCO)c(Cc3cccc4ccccc34)nc21", "values": [{"measurement": "EC50", "setting": "Raji", "result": "> 10000", "unit": "nM"}]}
{"smiles": "CC(C)Cn1c(=O)n(C)c(=O)c2nc(CCCCCO)c(Cc3cccc4ccccc34)nc21", "values": [{"measurement": "EC50", "setting": "Raji", "result": 58, "unit": "nM"}, {"measurement": "Activity", "setting": "MCF7 [4]", "result": "Non-toxic"}]}
{"smiles": "CC(C)Cn1c(=O)n(C)c(=O)c2nc(/C=C\\CCCO)c(Cc3cccc4ccccc34)nc21", "values": [{"measurement": "EC50", "setting": "Raji", "result": 70, "unit": "nM"}, {"measurement": "Activity", "setting": "MCF7 [5]", "result": "Toxic"}]}
